Results reported in ChEMBL document CHEMBL4038284, “Synthesis of novel quinoline-based 4,5-dihydro-1H-pyrazoles as potential anticancer, antifungal, antibacterial and antiprotozoal agents” (Eur J Med Chem, 2017).
Converted amounts (≈) assume the structure as drawn. The source made the active and inactive calls. The calls are words filed in the database; no cut-off is given here.

Experiments:
NCI-H522 = assay: Growth inhibition of human NCI-H522 cells at 10 uM incubated for 48 hrs by sulforhodamine B assay; type: functional, cell-based
Procedure, shortened: (§1)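 NCI 60-line panel, single 10 μM dose. Cells were grown in RPMI-1640 with 5% FBS and 2 mM L-glutamine and pre-incubated 24 h before compound addition (DMSO stock). Exposure was 48 h at 37 °C, 5% CO2. Cells were fixed with cold TCA (10% final), stained with 0.4% SRB, bound dye dissolved in 10 mM Tris base, A515 read. Growth was taken relative to time-zero and untreated control plates.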

OVCAR-5 = assay: Growth inhibition of human OVCAR5 cells at 10 uM incubated for 48 hrs by sulforhodamine B assay; type: functional, cell-based; procedure, shortened: as §1
SK-MEL-2 = assay: Growth inhibition of human SK-MEL-2 cells at 10 uM incubated for 48 hrs by sulforhodamine B assay; type: functional, cell-based
Procedure, shortened: (§2)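 NCI-60 single-dose screen at 10 µM for 48 h. Cells were grown in RPMI-1640 with 5% FBS and 2 mM L-glutamine and preincubated 24 h before compound. Time-zero plates were TCA-fixed at compound addition. After exposure, cells were TCA-fixed, stained with SRB and read at 515 nm. Percentage growth was calculated against time-zero and untreated-control absorbances.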

SK-MEL-28 = assay: Growth inhibition of human SK-MEL-28 cells at 10 uM incubated for 48 hrs by sulforhodamine B assay; type: functional, cell-based; procedure, shortened: as §2
MOLT-4 = assay: Growth inhibition of human MOLT4 cells at 10 uM incubated for 48 hrs by sulforhodamine B assay; type: functional, cell-based; procedure, shortened: as §1
BT-549 = assay: Growth inhibition of human BT549 cells at 10 uM incubated for 48 hrs by sulforhodamine B assay; type: functional, cell-based
Procedure, shortened: (§3)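 NCI 60-cell-line screen at a single 10 µM dose. Cells in RPMI-1640 with 5% FBS and 2 mM L-glutamine, pre-incubated 24 h, then treated for 48 h at 37 °C. TCA fixation, sulforhodamine B staining, absorbance at 515 nm. Percentage growth calculated against time-zero and untreated controls.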

NCI-H322M = assay: Growth inhibition of human NCI-H322M cells at 10 uM incubated for 48 hrs by sulforhodamine B assay; type: functional, cell-based; procedure, shortened: as §1
COLO 205 = assay: Growth inhibition of human COLO205 cells at 10 uM incubated for 48 hrs by sulforhodamine B assay; type: functional, cell-based; procedure, shortened: as §3
Candida albicans [1] = assay: Growth inhibition of Candida albicans ATCC 10231 at 125 ug/ml incubated for 48 hrs under dark condition by broth microdilution method relative to control; type: functional; conditions: ATCC 10231, 48 h, read-out: GI
Procedure, shortened: (§4)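 CLSI M27-A3 broth microdilution in RPMI-1640, DMSO ≤1%. Inoculum 1-5 × 10^3 CFU/mL. Incubated 48 h at 30 °C, dark. % inhibition = 100 − (OD405 test − sterility control)/(OD405 growth control − sterility control), with growth and sterility control wells. Triplicate.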

A498 = assay: Growth inhibition of human A498 cells at 10 uM incubated for 48 hrs by sulforhodamine B assay; type: functional, cell-based; procedure, shortened: as §3
IGROV-1 = assay: Growth inhibition of human IGROV1 cells at 10 uM incubated for 48 hrs by sulforhodamine B assay; type: functional, cell-based; procedure, shortened: as §1
Candida albicans [2] = assay: Growth inhibition of Candida albicans ATCC 10231 at 62.5 ug/ml incubated for 48 hrs under dark condition by broth microdilution method relative to control; type: functional; conditions: ATCC 10231, 48 h, read-out: GI; procedure, shortened: as §4
M14 = assay: Growth inhibition of human M14 cells at 10 uM incubated for 48 hrs by sulforhodamine B assay; type: functional, cell-based; procedure, shortened: as §1
A549 = assay: Growth inhibition of human A549/ATCC cells at 10 uM incubated for 48 hrs by sulforhodamine B assay; type: functional, cell-based; procedure, shortened: as §3
Trypanosoma cruzi = assay: Antitrypanosomal activity against Trypanosoma cruzi Tulahuen intracellular amastigote harboring LacZ infected in human U937 cells after 72 hrs by CPRG/Nonidet reagent based spectrophotometric method; type: functional, cell-based; conditions: U-937, 72 h
Procedure, shortened: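 U-937 cells at 2.5 × 10^5 cells/mL in RPMI-1640 with 10% serum and 0.1 µg/mL PMA were infected with β-galactosidase-transfected Tulahuen epimastigotes at 5 parasites per cell. Infected cells were exposed to 50, 12.5, 3.125 and 0.78 µg/mL for 72 h. CPRG (100 uM) and 0.1% Nonidet P-40 were added for 3 h, read at 570 nm. EC50 by Probit. Triplicate, at least two experiments; benznidazole as reference.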

Leishmania panamensis = assay: Antileshmanial activity against EpiR/GFP fused Leishmania panamensis MHOM/CO/87/UA140 intracellular amastigotes infected in human […] cells after 72 hrs by flow cytometric method; type: functional, cell-based; conditions: MHOM/CO/87/UA140, 72 h
Procedure, shortened: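 PMA-treated U-937 cells (3 × 10^5 cells/mL) infected with stationary-phase GFP L. panamensis promastigotes (15:1), 3 h at 34 °C, then washed. After 24 h, compounds added at 50, 12.5, 3.125 and 0.78 µg/mL for 72 h at 37 °C. EC50 by Probit; triplicate, two experiments.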

Neisseria gonorrhoeae = assay: Antibacterial activity against beta lactamase positive Neisseria gonorrhoeae ATCC 31426 by oxidase test; type: functional
Procedure, shortened: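 Agar dilution MIC on GC agar with 1% isovitalex containing increasing compound concentrations. Plates inoculated with about 1×10^4 CFU (5 µL). MIC is the lowest concentration that inhibited growth, with growth confirmed by oxidase test. Run in duplicate, repeated at least three times.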

NCI-H23 = assay: Growth inhibition of human NCI-H23 cells at 10 uM incubated for 48 hrs by sulforhodamine B assay; type: functional, cell-based; procedure, shortened: as §1
SF-268 = assay: Growth inhibition of human SF268 cells at 10 uM incubated for 48 hrs by sulforhodamine B assay; type: functional, cell-based; procedure, shortened: as §1
SNB-75 = assay: Growth inhibition of human SNB75 cells at 10 uM incubated for 48 hrs by sulforhodamine B assay; type: functional, cell-based; procedure, shortened: as §2
U-937 = assay: Cytotoxicity against human U937 cells after 72 hrs by MTT assay; type: cell-based; conditions: u-937, 72 h
Procedure, shortened: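 Exponentially growing U-937 at 1 × 10^5 cells/mL in RPMI-1640 with 10% FBS were exposed to 200, 50, 12.5 and 3.125 µg/mL for 72 h at 37 °C, 5% CO2. MTT for 3 h, stopped with isopropanol/SDS, formazan read at 570 nm, blank-corrected. LC50 by Probit from % viability against untreated cells. Triplicate, at least two independent experiments.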

SR = assay: Growth inhibition of human SR cells at 10 uM incubated for 48 hrs by sulforhodamine B assay; type: functional, cell-based; procedure, shortened: as §2
SW-620 = assay: Growth inhibition of human SW620 cells at 10 uM incubated for 48 hrs by sulforhodamine B assay; type: functional, cell-based; procedure, shortened: as §2
NCI-H460 = assay: Growth inhibition of human NCI-H460 cells at 10 uM incubated for 48 hrs by sulforhodamine B assay; type: functional, cell-based; procedure, shortened: as §1
DU-145 = assay: Growth inhibition of human DU145 cells at 10 uM incubated for 48 hrs by sulforhodamine B assay; type: functional, cell-based; procedure, shortened: as §3
U-251 = assay: Growth inhibition of human U251 cells at 10 uM incubated for 48 hrs by sulforhodamine B assay; type: functional, cell-based; procedure, shortened: as §2
TK-10 = assay: Growth inhibition of human TK10 cells at 10 uM incubated for 48 hrs by sulforhodamine B assay; type: functional, cell-based; procedure, shortened: as §2
MCF7 = assay: Growth inhibition of human MCF7 cells at 10 uM incubated for 48 hrs by sulforhodamine B assay; type: functional, cell-based; procedure, shortened: as §1

Structure (SMILES) | growth inhibition (GI) (NCI-H522) | growth inhibition (GI) (OVCAR-5) | growth inhibition (GI) (SK-MEL-28) | growth inhibition (GI) (MOLT-4) | growth inhibition (GI) (BT-549) | growth inhibition (GI) (NCI-H322M) | growth inhibition (GI) (COLO 205) | inhibition of growth at 125 µg/mL (Candida albicans [1]) | growth inhibition (GI) (A498) | growth inhibition (GI) (IGROV-1) | inhibition of growth at 62.5 µg/mL (Candida albicans [2]) | growth inhibition (GI) (M14) | growth inhibition (GI) (A549) | EC50 (Trypanosoma cruzi) | EC50 (Leishmania panamensis) | MIC (Neisseria gonorrhoeae) | growth inhibition (GI) (NCI-H23) | growth inhibition (GI) (SF-268) | growth inhibition (GI) (SNB-75) | LC50 (U-937) | other results
COc1ccc(C2=NN(c3ccccc3)C(c3cccc(Nc4ccnc5cc(Cl)ccc45)c3)C2)cc1 (configuration not stated) | inactive | inactive | inactive | inactive | inactive | inactive | inactive | 19.8% | inactive | inactive | 17.3% | inactive | inactive | 86.8 µg/mL (≈ 172 µM) | 6.93 µg/mL (≈ 13.7 µM) | > 1000 µg/mL | inactive | inactive | inactive | 28 µg/mL (≈ 55.4 µM) | growth inhibition (GI) (SK-MEL-2): inactive; growth inhibition (GI) (SR): inactive; growth inhibition (GI) (SW-620): inactive; growth inhibition (GI) (NCI-H460): inactive; growth inhibition (GI) (DU-145): inactive; growth inhibition (GI) (U-251): inactive; growth inhibition (GI) (TK-10): inactive; growth inhibition (GI) (MCF7): inactive
COc1cc(C(=O)/C=C/c2cccc(Nc3ccnc4cc(Cl)ccc34)c2)cc(OC)c1OC | Active | Active | Active | Active | Active | Active | Active | 10.7% | Active | Active | 7.6% | Active | Active | 1.09 µg/mL (≈ 2.3 µM) | 5.92 µg/mL (≈ 12.5 µM) | > 1000 µg/mL | Active | Active | Active | 0.9 µg/mL (≈ 1.89 µM) | growth inhibition (GI) (SR): Active; growth inhibition (GI) (SW-620): Active; growth inhibition (GI) (NCI-H460): Active; growth inhibition (GI) (DU-145): Active; growth inhibition (GI) (U-251): Active; growth inhibition (GI) (TK-10): Active; growth inhibition (GI) (MCF7): Active
O=CN1N=C(c2ccc(Cl)cc2)CC1c1cccc(Nc2ccnc3cc(Cl)ccc23)c1 (configuration not stated) | Active | Active | Active | Active | Active | Active | Active | 35.7% | Active | Active | 28.2% | Active | Active | 0.7 µg/mL (≈ 1.52 µM) | 281 µg/mL (≈ 609 µM) | > 1000 µg/mL | Active | Active | Active | 0.6 µg/mL (≈ 1.3 µM) | growth inhibition (GI) (SR): Active; growth inhibition (GI) (SW-620): Active; growth inhibition (GI) (NCI-H460): Active; growth inhibition (GI) (DU-145): Active; growth inhibition (GI) (U-251): Active; growth inhibition (GI) (TK-10): Active; growth inhibition (GI) (MCF7): Active
COc1ccc(C2=NN(C=O)C(c3cccc(Nc4ccnc5cc(Cl)ccc45)c3)C2)cc1 (configuration not stated) | Active | Active | Active | Active | Active | Active | Active | 28% | Active | Active | 20.1% | Active | Active | > 0.15 µg/mL | 33.1 µg/mL (≈ 72.5 µM) | > 1000 µg/mL | Active | Active | Active | 0.3 µg/mL (≈ 0.657 µM) | growth inhibition (GI) (SR): Active; growth inhibition (GI) (SW-620): Active; growth inhibition (GI) (NCI-H460): Active; growth inhibition (GI) (DU-145): Active; growth inhibition (GI) (U-251): Active; growth inhibition (GI) (TK-10): Active; growth inhibition (GI) (MCF7): Active
O=Cc1cccc(Nc2ccnc3cc(Cl)ccc23)c1 |  |  |  |  |  |  |  | 34.8% |  |  | 19.6% |  |  | 1.15 µg/mL (≈ 4.07 µM) | 0.96 µg/mL (≈ 3.4 µM) | 500 µg/mL (≈ 1770 µM) |  |  |  | 0.6 µg/mL (≈ 2.12 µM) | 
COc1ccc(C(=O)/C=C/c2cccc(Nc3ccnc4cc(Cl)ccc34)c2)cc1 | Active | Active | Active | Active | Active | Active | Active | 46.8% | Active | Active | 41.1% | Active | Active | 3.29 µg/mL (≈ 7.93 µM) | 2.65 µg/mL (≈ 6.39 µM) | > 1000 µg/mL | Active | Active | Active | 8.1 µg/mL (≈ 19.5 µM) | growth inhibition (GI) (SR): Active; growth inhibition (GI) (SW-620): Active; growth inhibition (GI) (NCI-H460): Active; growth inhibition (GI) (DU-145): Active; growth inhibition (GI) (U-251): Active; growth inhibition (GI) (TK-10): Active; growth inhibition (GI) (MCF7): Active
